pIC50: −log10 of the molar value.
How the values were obtained:
[1] = target: Glycogen synthase kinase-3 beta (Homo sapiens, UniProt P49841); experiment: Competitive inhibition of human recombinant full length GSK3beta using YRRAAVPPSPSLSRHSSPHQ(pS)EDEEE as substrate preincubated with enzyme for 10 mins followed by substrate and 100 uM ATP addition measured after 60 mins by ADP-Glo luminescence assay
Summary of the method: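 Recombinant human GSK3β at 0.58 ng/µL with 0.2 µg/µL substrate G50-58; ATP at 25 µM, 100 µM or 500 µM, each as its line states. Compounds in serial dilutions were preincubated with kinase for 10 min at rt. Substrate/ATP was then added and the reaction ran 60 min at rt. ADP-Glo reagent 60 min, detection reagent 30 min, then luminescence read (500 ms integration).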

[2] = target: Hepatocyte growth factor receptor (Homo sapiens) (UniProt P08581); experiment: Inhibition of human recombinant MET at 1 uM using Ulight-CAGAGAIETDKEYYTVKD as substrate measured after 60 mins in presence of ATP by LANCE assay relative to control
Summary of the method: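 Kinase panel run by an outside provider (Eurofins Cerep) in a LANCE assay, single test concentration of 1 µM, results as percent inhibition.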

Hepatocyte growth factor receptor (Homo sapiens), sequence (P08581 whole entry): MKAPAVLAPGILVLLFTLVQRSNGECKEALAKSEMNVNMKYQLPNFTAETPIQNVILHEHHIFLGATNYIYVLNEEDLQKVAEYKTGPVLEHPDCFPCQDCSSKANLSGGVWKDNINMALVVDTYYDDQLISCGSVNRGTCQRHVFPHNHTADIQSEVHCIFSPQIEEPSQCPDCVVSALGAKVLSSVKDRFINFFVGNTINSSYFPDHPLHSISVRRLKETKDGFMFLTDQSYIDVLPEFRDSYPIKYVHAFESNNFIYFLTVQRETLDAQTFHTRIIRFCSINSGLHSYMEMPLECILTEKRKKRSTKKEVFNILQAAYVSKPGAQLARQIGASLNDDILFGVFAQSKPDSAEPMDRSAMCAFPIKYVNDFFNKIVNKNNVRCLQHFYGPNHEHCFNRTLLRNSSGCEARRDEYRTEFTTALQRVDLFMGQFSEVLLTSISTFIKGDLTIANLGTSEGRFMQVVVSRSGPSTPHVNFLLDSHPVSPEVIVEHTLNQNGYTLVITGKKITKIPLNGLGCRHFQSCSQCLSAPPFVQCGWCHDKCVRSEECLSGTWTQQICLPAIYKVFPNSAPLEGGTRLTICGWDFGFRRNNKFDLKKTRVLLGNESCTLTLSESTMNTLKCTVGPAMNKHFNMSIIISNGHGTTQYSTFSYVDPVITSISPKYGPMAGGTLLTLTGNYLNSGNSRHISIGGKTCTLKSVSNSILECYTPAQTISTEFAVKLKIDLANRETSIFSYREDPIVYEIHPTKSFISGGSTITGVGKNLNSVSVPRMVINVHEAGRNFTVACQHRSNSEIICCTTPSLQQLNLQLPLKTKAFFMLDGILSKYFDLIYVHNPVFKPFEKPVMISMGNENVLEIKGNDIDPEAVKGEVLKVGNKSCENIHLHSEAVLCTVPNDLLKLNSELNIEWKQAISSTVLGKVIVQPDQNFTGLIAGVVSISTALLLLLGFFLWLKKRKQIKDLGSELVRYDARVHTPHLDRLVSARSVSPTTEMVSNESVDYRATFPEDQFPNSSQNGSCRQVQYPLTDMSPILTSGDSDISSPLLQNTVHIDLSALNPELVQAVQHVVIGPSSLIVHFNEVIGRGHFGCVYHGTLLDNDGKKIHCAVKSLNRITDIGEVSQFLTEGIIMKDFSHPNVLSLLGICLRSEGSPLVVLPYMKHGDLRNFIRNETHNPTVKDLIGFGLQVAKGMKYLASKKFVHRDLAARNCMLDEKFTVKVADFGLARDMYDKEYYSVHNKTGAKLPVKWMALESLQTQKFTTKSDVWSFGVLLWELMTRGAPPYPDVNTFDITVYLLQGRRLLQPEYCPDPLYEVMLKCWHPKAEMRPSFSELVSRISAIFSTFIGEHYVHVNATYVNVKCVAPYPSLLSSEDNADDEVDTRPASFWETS
Glycogen synthase kinase-3 beta, sequence (P49841 whole entry): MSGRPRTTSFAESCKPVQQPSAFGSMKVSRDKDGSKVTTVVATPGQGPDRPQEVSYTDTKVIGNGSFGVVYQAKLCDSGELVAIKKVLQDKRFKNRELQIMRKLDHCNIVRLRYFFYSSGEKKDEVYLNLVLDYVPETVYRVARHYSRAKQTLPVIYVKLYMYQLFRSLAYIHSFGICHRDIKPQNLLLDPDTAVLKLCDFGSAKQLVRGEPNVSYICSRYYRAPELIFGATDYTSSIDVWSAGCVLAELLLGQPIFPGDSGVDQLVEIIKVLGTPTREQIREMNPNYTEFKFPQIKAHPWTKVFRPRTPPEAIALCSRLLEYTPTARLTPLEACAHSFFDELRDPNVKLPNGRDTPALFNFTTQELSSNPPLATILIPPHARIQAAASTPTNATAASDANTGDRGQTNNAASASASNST

CCc1nc(-c2ccc(F)cc2)c(-c2ccnc(NC(=O)C3CC3)c2)[nH]1
pIC50 [1]: 6.96 | inhibition [2]: 54.9%

Reference: ChEMBL document CHEMBL4393708, “Pyridinylimidazoles as dual glycogen synthase kinase 3β/p38α mitogen-activated protein kinase inhibitors” (Eur J Med Chem, 2019)
